Reference: ChEMBL document CHEMBL4513216, “Probing the Open Global Health Chemical Diversity Library for Multistage-Active Starting Points for Next-Generation Antimalarials” (ACS Infect Dis, 2020)

Assay: Toxicity liver stage against HepG2, at 10uM
Assay type: cell-based
Design: test concentration 10 uM, cell line HepG2-A16-CD81EGFP
Details: human, HepG2-A16-CD81EGFP cells; read-out: INHIBITION
Method in brief: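 Uninfected HepG2-A16-CD81EGFP cells, 3 × 10^3 per well, 1536-well, plated on prespotted compound at 10 μM final, parasite-free screening media added to match infected plates; puromycin 10 μM positive, DMSO 0.5% negative; run in parallel with 48 h PbLuc assay at 37 °C, 5% CO2; viability by CellTiter-Glo luminescence, normalized to controls.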

SMILES | cytotoxicity at 10 µM
O=C(CN1CCc2ccccc2C1)NCc1ccco1 | 6.32%
O[C@H]1COCCN(Cc2cccc3c2OCO3)C1 | -3.04%
CO[C@H]1COCCN(C(=O)c2ccc(F)cc2)C1 | 0.287%
CCOCc1nc(N2CCCC2)sc1C(=O)NCc1ccco1 | -1.89%
CCOCCCNC(=O)C1(C)CCC(=O)N1c1ccccc1OC (stereo not given) | 2.89%
CN1CCCN(c2ncnc(N3CCOCC3)c2N)CC1 | 1.08%
CN1CC[C@H](N(Cc2ccccc2)Cc2ccccc2)C[C@H](O)C1 | -5.96%
COC1CCN(C(=O)COC(C)=O)CC(=O)N(C)c2ccccc21 (stereo not given) | 3.17%
O=C(CNC(=O)c1c[nH]c2ccccc12)NCCCn1ccnc1 | -11.1%
CC(=O)N1CCN(c2cnnc(N3CCCC3)c2)CC1 | 8.19%
CCN1C(=O)CCCC12CCCN(C(=O)c1ccoc1C)C2 (stereo not given) | -11.8%
CCO[C@@H]1CC[C@H]2[C@H]1OCCN2C(=O)c1ccc(OC)c(F)c1 | 15.7%
CCN1CC2(CC1=O)CN(C(=O)N(C)C)CCN(S(C)(=O)=O)C2 (stereo not given) | -0.757%
CN(C)CCN1CCO[C@H]2CN(C(=O)C3CCOCC3)C[C@H]21 | 1.58%
CS(=O)(=O)N1CCO[C@@H]2CCN(C(=O)c3cccs3)CC[C@H]21 | -2.35%
CNC(=O)[C@@H]1COC[C@H]2CN(C(=O)c3ccc(C)c(F)c3)C[C@H]21 | 0.165%
O=C1CCCN1Cc1ncn2c1CN(C(=O)Cc1cccs1)CCC2 | 5.26%
COc1ccc(-n2nnc(C(=O)O)c2-c2ccccn2)cc1 | 13.7%
CCn1ncc(S(=O)(=O)NC(C)c2cc(OC)ccc2OC)c1C (stereo not given) | -4.48%
O=C(CCS(=O)(=O)c1ccccc1)NCCCn1cccn1 | 12%
COc1ccccc1OCCc1nnc(NC(=O)C2CC23CCC3)s1 (stereo not given) | 1.26%
CC(=O)N1CCC(c2ncc(C(=O)Nc3ccc(F)cc3)c(C)n2)CC1 | 7.29%

SMILES | cytotoxicity at 10 µM
COCCN1CCCC1c1ccnc(-c2ccccc2)n1 (stereo not given) | 1.09%
CC(C)c1nc(O)c2nnn(C[C@H]3CCCN(Cc4ccsc4)C3)c2n1 | 1.8%
Cc1nc(CCC(=O)NCC(N)=O)cc(C2CCNCC2)n1 | -3.03%
C[C@]1(O)CCN(Cc2c[nH]cn2)C[C@@H]1Oc1cccc(F)c1 | -5.72%
O=C(c1ccc2c(c1)CCC2)N1CC[C@H](O)[C@]2(CCCO2)C1 | -8.97%
Cc1ccc(C(=O)Nc2ccc3c(c2)N(C)CCN(C)C3)c(=O)[nH]1 | -2.17%
CS(=O)(=O)NC1CCN(C(=O)CCC2CCCO2)CC1 (stereo not given) | -0.367%
Cn1ccnc1CNC1CCCOc2c1ccc1ccccc21 (stereo not given) | 13.3%
CCc1nc2n(n1)CC(NCC1=Cc3ccc(OC)cc3OC1)CC2 (stereo not given) | 4.02%
CCNC(=O)CN(CC)C(=O)c1csc(Cc2ccccc2F)n1 | 7.6%
O=S(=O)(N1CCN(CC2CC2)CC1)N1CCCC1c1ccco1 (stereo not given) | 1.24%
COC(=O)C(NC(=O)c1cc(C)ccc1C)c1cccnc1 (stereo not given) | -39.7%
CNS(=O)(=O)c1ccc(CNC(=O)NCc2cc[nH]n2)cc1 | 1.91%
CCN(CC)CCCC(C)NC(=O)c1ccccc1-n1cccn1 (stereo not given) | 15.9%
CCOCCC(=O)NCC(C)c1ccsc1 (stereo not given) | 15.1%
CC(NC(=O)COc1ccccc1I)C1CC1 (stereo not given) | 2.72%
CN1CCC(C(=O)N2CCCN(c3cccnn3)CC2)C1 (stereo not given) | -8.82%
Cc1cc(CNc2ccc(CC(=O)N(C)c3ccccc3)cc2)no1 | -13.9%
CC(=O)N(Cc1ncc(C)o1)C1CCN(Cc2cccnc2)C1 (stereo not given) | 15.3%
Cc1ccc(CNCc2c(C)nn(C)c2N(C)C)cn1 | 4.65%
O=C(NC1(c2nnn(CC3CCCO3)n2)CCCC1)c1ccccc1 (stereo not given) | 13.2%
O=C(NC1CC1)c1cc(NC(=O)N2CCCC2)ccc1Cl | 3.31%

SMILES | cytotoxicity at 10 µM
O=C(CN1CCCC1Cn1cncn1)Nc1nccs1 (stereo not given) | 4.1%
CCc1noc(CN(CCC2CCCCC2)CC(N)=O)n1 | 5.76%
Cn1cc(NC(=O)CCCc2cccs2)c(=O)n(C)c1=O | 5.55%
CCOC(C(=O)N1CCn2c(CC)nnc2C1)c1ccccc1 (stereo not given) | 4.48%
O=C(c1cccnc1O)N(CCO)Cc1cc(Br)ccc1F | 6.27%
CC1(C)CN=C(N2CCN(CC3CCOC3)CC2)S1 (stereo not given) | 11.7%
CC(C)(C)OC(=O)N1CCCN1C(=O)c1cccc(F)c1F | -10.3%
CC(Cn1cccn1)NCC(=O)N(C)Cc1ccsc1 (stereo not given) | -7.32%
CC(=O)NCCc1ccc(S(=O)(=O)Nc2ccc(C)c(F)c2)s1 | 5.72%
CSCc1cc(C(=O)NC2(C#N)CC2)ccc1F | -10.5%
COc1ccccc1N1CCN(Cc2cnc3c(c2)c(C)nn3C)CC1 | -0.949%
Cc1nc(CNC(=O)Nc2ccc3c(c2)CCCN3C)sc1C | -3.68%
CCOC(=O)C1CCN(C(=O)Cc2c(C)nc(C)[nH]c2=O)CC1 | 16.6%
CCNC(=O)NC(=O)CN1CCOC(c2ccccc2Cl)C1 (stereo not given) | 6.58%
Cc1noc(C)c1CNc1c(N2CCCC2)cccc1N1CCCC1 | 6.17%
O=C(Nc1ccccn1)NC(CCCO)c1ccccc1 (stereo not given) | 3.72%
Cc1occc1C(=O)Nc1cc(N2CCNC2=O)ccc1Cl | 8.56%
CCCn1nnnc1CN(c1ccc(N2CCOCC2)cc1)C(C)C | 6.8%
CNc1nc(CNC(=O)Nc2ccccc2OC(C)C)cs1 | -12.1%
CC(C)c1csc(C2CCCN(C(=O)c3ncccn3)C2)n1 (stereo not given) | 6.3%
Cn1nc(CNc2ncccn2)c2c1CN(c1cnccn1)CC2 | -107%
O=S(=O)(C1CC1)N1CCc2ncnc(N3CCOCC3)c2CC1 | -109%

SMILES | cytotoxicity at 10 µM
O=S(=O)(C1CC1)N1CCC2(COCc3cnc(-c4cccnc4)nc32)C1 (stereo not given) | -115%
Cn1cc(C2COC3(CCN(C(=O)c4cccc(O)c4)CC3)C2)cn1 (stereo not given) | -73.3%
OCC1(CCOc2ccccc2)CCN(c2ccc(Cl)cn2)CC1 | -43.4%
O=C1NCCCc2[nH]c(Cc3cccc(Cl)c3)nc21 | 13%
Cc1cc(N2CCN(Cc3ccccc3)CC(O)C2)nc(N)n1 (stereo not given) | 1.06%
Cc1cccn2c(CNC(C)CCn3cccn3)cnc12 (stereo not given) | 21.6%
CC(C)N1CCC(CC(=O)NCC2OCCc3ccccc32)CC1 (stereo not given) | -4.65%
O=C(O)C1(Oc2ccc3c(c2)OCO3)CCN(C2CCOCC2)CC1 | -13.3%
COCc1cc(NCCc2ccc(OC)cc2)n2nccc2n1 | 0.266%
CN(Cc1cc(C(C)(C)C)n[nH]1)C(=O)CCC(=O)NC1CCCC1 | -2.12%
O=C(O)c1ccc(N2CCC(Oc3cccc(F)c3)CC2)nc1 | -60.7%
COc1ccccc1C(=O)N1CCN(C(=O)CCCc2cn[nH]c2)CC1 | 2.68%
O=C(NN1CCCc2ccccc21)c1c[nH]c(=O)[nH]1 | 8.73%
CC(=O)NCc1cc2n(n1)CCN(Cc1cc(-c3ccccc3)no1)C2 | 7.12%
Cc1cc(C)n(-c2ccc(C(=O)NCC(CO)Cc3ccco3)cc2)n1 (stereo not given) | 3.62%
Cc1nc(S(=O)(=O)N2CCc3[nH]nc(CCC(C)C)c3C2)cn1C | 10.2%
CCCOC1CCCN(C(=O)c2ccnnc2)C1 (stereo not given) | -20.6%
CCc1ocnc1C(=O)N1CCC2(CCCN(CC(C)(C)C)C2=O)C1 (stereo not given) | 7.79%
O=C1CCCc2occ(C(=O)N3CCCC4(CCNC4)C3)c21 (stereo not given) | 9.15%
CC(=O)Nc1ccc(Cl)c(C(=O)N(C)C(C)c2ccncn2)c1 (stereo not given) | -42.6%
Cc1n[nH]c(C)c1C1COCCN1C(=O)c1ccc2c(c1)CCO2 (stereo not given) | -4.01%
CCC1CN(C(=O)c2cccc(OCc3cscn3)c2)CCO1 (stereo not given) | -7.51%

SMILES | cytotoxicity at 10 µM
COCCN1CCCC1Cn1nc(C)cc1C (stereo not given) | 1.31%
c1cnnc(N2CCCC2CNCc2csc(-c3ccco3)n2)c1 (stereo not given) | -8.42%
COc1ccc(CC(=O)N(C)Cc2nnc3ccccn23)cc1 | 5.44%
c1cc(CC2CCCNC2)nc(NCCc2cnccn2)c1 (stereo not given) | 3.64%
O=C([C@@H]1CC[C@@H]2[C@@H](CCN2CCOCc2ccccc2)O1)N1CCCC1 | -110%
CC(NCc1ccc(OCC(N)=O)cc1)c1ccc(Cl)cc1Cl (stereo not given) | 13.1%
CN(Cc1cccnc1)[C@@H]1CN(C(=O)NC2CC2)[C@@H]2CCCO[C@H]12 | 2.75%
O=C(CN1CC(c2nc(-c3cccs3)no2)C1)NCC1CCCO1 (stereo not given) | -1.47%
c1ccc(OC[C@]23COC[C@H]2CN(c2ncccn2)C3)nc1 | -14.1%
CN(C)CCOC1CC2(CCN(c3cnccn3)CC2)c2ccccc21 (stereo not given) | -2.69%
Cc1cc(C(=O)N2C[C@@H]3OCCN(CCN4CCCC4)[C@@H]3C2)c(C)o1 | -74.8%
O=C1CC(c2ccccc2)C2(CCN(C(=O)c3ccncc3F)CC2)N1 (stereo not given) | -76.9%
CS(=O)(=O)N1CCO[C@H]2[C@@H](Oc3ncccc3F)CC[C@@H]21 | -2.54%
O=C(NCC1OCCc2cn(CC3CCOCC3)nc21)c1ccncc1 (stereo not given) | -78%
CCOCc1nn(C)c2c1CN(Cc1cccs1)CC2 | -101%
CC(C)CN1CC[C@@H]2[C@@H]1CCN2C(=O)N1CCCC1 | -1%
Cc1oncc1C(=O)N1CCc2ncnc(-c3cnn(C)c3)c2CC1 | 7.07%
CC(C)CNC(=O)N1CC[C@@H]2CN(Cc3cccnc3)S(=O)(=O)[C@@H]2CC1 | -93.6%
NC1(c2nc(C(F)(F)F)cc(=O)[nH]2)CCCC1 | 19.1%
O=C(Nc1ccccc1)N1CCC(n2cc3[nH]cccc-3c2=O)CC1 | -3.73%
COCCN1C(=O)[C@@H]2CC[C@H]1CN(S(=O)(=O)c1cccc(Cl)c1)C2 | 20.5%
COc1ccc(C2CC(=O)c3c(O)cc(O)cc3O2)cc1O (stereo not given) | -2.66%
